In ChEMBL document CHEMBL3217582, “Design of symmetrical and nonsymmetrical N,N-dimethylaminopyridine derivatives as highly potent choline kinase alpha inhibitors” (Medchemcomm, 2013):
pEC50, pIC50: −log10 of the molar value. The source made the active and inactive calls. The rule behind the calls is not given here.

Experiments:
A549 = assay: Growth inhibition of human A549 cells overexpressing CHKA2 after 72 hrs by sulforhodamine assay; format: functional; conditions: A549, 72 h
In short: (§1)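 A549 (DMEM) or HCT-116 (RPMI-1640) cells in 10% FCS, 37°C, 5% CO2. Cells treated 24 h after seeding with 9 inhibitor concentrations, six replicates, for 72 h. Fixed with 10% TCA, stained with 0.4% SRB, read at 540 nm. GI50 from variable-slope sigmoidal fit of percent-of-control curves.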

HCT-116 = assay: Growth inhibition of human HCT116 cells overexpressing CHKA2 after 72 hrs by sulforhodamine assay; format: functional; conditions: HCT-116, 72 h; in short: as §1
Homo sapiens [1] = species on record: Homo sapiens; assay: Mixed inhibition of recombinant delta49N CHKA2 (unknown origin) using choline as substrate by Lineweaver-burk plot analysis in presence of ATP
[2] = Inhibition of recombinant delta49N CHKA2 (unknown origin) assessed as ADP formation using choline as substrate by enzyme coupled assay; parameters: species or system Homo sapiens
In short: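 Δ49N CHKA2 (20 ng) with 72 µM choline and 450 µM ATP (both at KM) in 100 mM Tris pH 7.5, 100 mM KCl, 10 mM MgCl2. Coupled system: 500 µM PEP, pyruvate kinase, LDH, 250 µM NADH. Inhibitor at varying concentrations. ADP formation followed as NADH loss at 340 nm. IC50 from variable-slope sigmoidal least-squares fit.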

Choline kinase alpha [3] = biological target: T1, Choline kinase alpha (Homo sapiens, UniProt P35790); assay: Inhibition of CHKA in human HCT116 cells assessed as [3H]phosphocholine formation using [3H]choline chloride as substrate at 2.4 +/-1 uM incubated for 1 hr prior to substrate addition measured after 1 hr by scintillation counting analysis; format: cell-based; conditions: HCT-116
In short: (§2)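 HCT-116 cells pretreated 1 h with 0.16, 0.8, 4, 20 or 100 µM inhibitor. Then pulsed 1 h with [3H]choline chloride (0.5 µCi/mL). Cells washed in cold PBS and extracted with methanol/chloroform. Choline removed with tetraphenylborate in heptan-4-one. Aqueous phosphocholine counted by liquid scintillation and compared with untreated controls.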
Target sequence in this assay (P35790 whole entry, looked up): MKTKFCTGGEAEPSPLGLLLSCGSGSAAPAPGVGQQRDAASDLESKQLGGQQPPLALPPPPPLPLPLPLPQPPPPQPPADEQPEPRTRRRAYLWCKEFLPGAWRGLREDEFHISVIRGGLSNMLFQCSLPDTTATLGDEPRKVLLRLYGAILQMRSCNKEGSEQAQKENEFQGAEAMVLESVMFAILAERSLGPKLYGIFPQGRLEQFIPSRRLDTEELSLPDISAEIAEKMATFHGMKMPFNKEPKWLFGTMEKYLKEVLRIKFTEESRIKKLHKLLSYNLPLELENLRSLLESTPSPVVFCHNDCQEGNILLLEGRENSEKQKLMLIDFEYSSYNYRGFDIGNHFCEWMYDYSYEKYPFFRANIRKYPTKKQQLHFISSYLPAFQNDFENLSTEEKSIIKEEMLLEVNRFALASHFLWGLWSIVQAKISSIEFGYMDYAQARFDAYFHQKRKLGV

Choline kinase alpha [4] = biological target: T1, Choline kinase alpha; assay: Inhibition of CHKA in human HCT116 cells assessed as [3H]phosphocholine formation using [3H]choline chloride as substrate at 6.5 +/-4 uM incubated for 1 hr prior to substrate addition measured after 1 hr by scintillation counting analysis; format: cell-based; conditions: HCT-116; in short: as §2
Target sequence in this assay (P35790 whole entry, looked up): as above

Choline kinase alpha [5] = biological target: T1, Choline kinase alpha; assay: Inhibition of CHKA in human HCT116 cells assessed as [3H]phosphocholine formation using [3H]choline chloride as substrate incubated for 1 hr prior to substrate addition measured after 1 hr by scintillation counting analysis; format: cell-based, HCT-116; conditions: for inhibition: HCT-116; in short: as §2
Homo sapiens [6] = species on record: Homo sapiens; assay: Competitive inhibition of recombinant delta49N CHKA2 (unknown origin) using 72 uM choline as substrate by Lineweaver-burk plot analysis in presence of 10 uM to 5 mM ATP
Homo sapiens [7] = species on record: Homo sapiens; assay: Competitive inhibition of recombinant delta49N CHKA2 (unknown origin) using 40 uM to 20 mM choline as substrate by Lineweaver-burk plot analysis in presence of 450 uM ATP

Row | SMILES | GI50 (A549) [µM] | GI50 (HCT-116) [µM] | inhibition (Homo sapiens [1]) | pIC50 [2] | inhibition (Choline kinase alpha [3]) [%] | inhibition (Choline kinase alpha [4]) [%] | pEC50 (Choline kinase alpha [5]) | inhibition (Choline kinase alpha [5]) | inhibition (Homo sapiens [6]) | inhibition (Homo sapiens [7])
1 | CN(C)c1cc[n+](CCCCCCCCCCCCn2cnc3c(N)ncnc32)cc1 | 5.3 | 4.1 | Active | 6.10 |  |  |  |  |  | 
2 | CN(C)c1cc[n+](CCOCCOCCOCCn2cnc3ccccc32)cc1 |  | > 1000 |  |  |  |  |  |  |  | 
3 | CN(C)c1cc[n+](CCCCCCCCCCCC[n+]2ccc(N(C)C)cc2)cc1 | 0.38 | 0.64 |  | 6.57 | > 75 | > 75 | 5.89 | Dose-dependent effect | inactive | Active
4 | CN(C)c1cc[n+](CCOCCOCCOCC[n+]2ccc(N(C)C)cc2)cc1 |  | > 1000 |  |  |  |  |  |  |  | 
5 | CN(C)c1cc[n+](CCCCCCCCC[n+]2ccc(N(C)C)cc2)cc1 | 4 | 2.6 |  | 5.89 |  |  |  |  |  | 
6 | CN(C)c1cc[n+](CCCCCCCC[n+]2ccc(N(C)C)cc2)cc1 | 3.3 | 2.5 |  | 5.57 |  |  |  |  |  | 
7 | CN(C)c1cc[n+](CCCCCCCCCCCCn2cnc3ccccc32)cc1 | 1.3 | 0.69 |  | 5.29 |  |  |  |  |  | 
8 | CN(C)c1cc[n+](CCCCCCCCCC[n+]2ccc(N(C)C)cc2)cc1 | 4.2 | 2.8 |  | 6.17 |  |  |  |  |  | 
9 | CN(C)c1cc[n+](CCCCCCCCCCC[n+]2ccc(N(C)C)cc2)cc1 | 1.6 | 2 |  | 6.54 |  |  |  |  |  | 
10 | CN(C)c1cc[n+](CCCCCCCCCCCCCC[n+]2ccc(N(C)C)cc2)cc1 | 0.33 | 0.29 |  | 6.82 | > 75 | > 75 | 6.28 | Dose-dependent effect |  | 
